# Measurements reported in ChEMBL document CHEMBL5724801, “EUbOPEN Chemogenomics Library - Multiplex” (2024).
# Where “and” joins values, the source holds several entries; their conditions need not be identical. Identical values can stand only once.
# Test system: U2OS
# Experiment: Multiplex assay against U2OS
# Type: toxicity, cell-based
# Settings: human
# How it was run: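 With compound added, live cells were imaged on a CQ1 microscope at 37°C and 5% CO2; staining with Hoechst33342, BioTracker Green Microtubule Cytoskeleton Dye, MitoTracker Red and Annexin V Alexa Fluor 680 had been done at seeding. The CellPathfinder machine-learning gating scheme split cells into Hoechst high-intensity objects or normal cells, normal cells into healthy, pyknosed or fragmented nuclei, and pyknosed cells into mitotic or apoptotic. The tubulin, mitochondrial-mass and membrane-permeability phenotypes are per cents of healthy-nucleus cells.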
# [1] = 12 h, 1 µM, compound concentration 1 uM
# [2] = 12 h, 10 µM, compound concentration 10 uM
# [3] = 24 h, 1 µM, compound concentration 1 uM
# [4] = 24 h, 10 µM, compound concentration 10 uM
# [5] = 48 h, 1 µM, compound concentration 1 uM
# [6] = 48 h, 10 µM, compound concentration 10 uM
smiles,measurement,setting,value
CCC(=O)OCC(=O)[C@@]1(OC(=O)CC)[C@@H](C)C[C@H]2[C@@H]3CCC4=CC(=O)C=C[C@]4(C)[C@@]3(Cl)[C@@H](O)C[C@@]21C [BECLOMETHASONE DIPROPIONATE],Population Apoptotic (%),[1],84% and 71%
same,Population Fragmented Nuclei (%),[1],23% and 18%
same,Population Healthy Nuclei (%),[1],64% and 75%
same,Population Hoechst High Intensity Objects (%),[1],1% and 0%
same,Population Membrane Permeable-Phenotype (%),[1],11% and 13%
same,Population Mitochondria Different-Phenotype (%),[1],4% and 8%
same,Population Mitotic Cells (%),[1],15% and 28%
same,Population Normal (%),[1],98% and 99%
same,Population Pyknosed Nuclei (%),[1],12% and 6%
same,Population Tubulin-Different-Phenotype (%),[1],6% and 4%
same,Total Cell Count,[1],160 and 111
same,Population Apoptotic (%),[2],65% and 68%
same,Population Healthy Nuclei (%),[2],40% and 69%
same,Population Hoechst High Intensity Objects (%),[2],4%
same,Population Membrane Permeable-Phenotype (%),[2],67% and 48%
same,Population Mitochondria Different-Phenotype (%),[2],73% and 97%
same,Population Mitotic Cells (%),[2],34% and 31%
same,Population Normal (%),[2],95%
same,Population Pyknosed Nuclei (%),[2],17% and 18%
same,Population Tubulin-Different-Phenotype (%),[2],80% and 97%
same,Total Cell Count,[2],176 and 109
same,Population Apoptotic (%),[3],78% and 87%
same,Population Fragmented Nuclei (%),[3],21% and 15%
same,Population Healthy Nuclei (%),[3],67% and 71%
same,Population Hoechst High Intensity Objects (%),[3],2% and 0%
same,Population Membrane Permeable-Phenotype (%),[3],2% and 6%
same,Population Mitochondria Different-Phenotype (%),[3],4% and 5%
same,Population Mitotic Cells (%),[3],21% and 12%
same,Population Normal (%),[3],97% and 99%
same,Population Pyknosed Nuclei (%),[3],10% and 13%
same,Population Tubulin-Different-Phenotype (%),[3],1% and 3%
same,Total Cell Count,[3],217 and 123
same,Population Apoptotic (%),[4],74% and 64%
same,Population Fragmented Nuclei (%),[4],35% and 12%
same,Population Healthy Nuclei (%),[4],45% and 69%
same,Population Hoechst High Intensity Objects (%),[4],3% and 9%
same,Population Membrane Permeable-Phenotype (%),[4],40% and 43%
same,Population Mitochondria Different-Phenotype (%),[4],72% and 86%
same,Population Mitotic Cells (%),[4],25% and 35%
same,Population Normal (%),[4],96% and 90%
same,Population Pyknosed Nuclei (%),[4],18% and 17%
same,Population Tubulin-Different-Phenotype (%),[4],66% and 76%
same,Total Cell Count,[4],174 and 106
same,Population Apoptotic (%),[5],91% and 85%
same,Population Fragmented Nuclei (%),[5],22% and 10%
same,Population Healthy Nuclei (%),[5],68% and 75%
same,Population Hoechst High Intensity Objects (%),[5],2%
same,Population Membrane Permeable-Phenotype (%),[5],5% and 8%
same,Population Mitochondria Different-Phenotype (%),[5],2% and 5%
same,Population Mitotic Cells (%),[5],8% and 14%
same,Population Normal (%),[5],97%
same,Population Pyknosed Nuclei (%),[5],9% and 14%
same,Population Tubulin-Different-Phenotype (%),[5],2% and 3%
same,Total Cell Count,[5],268 and 152
same,Population Apoptotic (%),[6],80% and 70%
same,Population Fragmented Nuclei (%),[6],36% and 21%
same,Population Healthy Nuclei (%),[6],47% and 65%
same,Population Hoechst High Intensity Objects (%),[6],4% and 6%
same,Population Membrane Permeable-Phenotype (%),[6],20% and 16%
same,Population Mitochondria Different-Phenotype (%),[6],26% and 36%
same,Population Mitotic Cells (%),[6],20% and 29%
same,Population Normal (%),[6],95% and 93%
same,Population Pyknosed Nuclei (%),[6],15% and 13%
same,Population Tubulin-Different-Phenotype (%),[6],14% and 10%
same,Total Cell Count,[6],199 and 131
O=c1ccc2ccc(OCCCCN3CCN(c4cccc5sccc45)CC3)cc2[nH]1 [BREXPIPRAZOLE],Population Apoptotic (%),[1],73% and 55%
same,Population Fragmented Nuclei (%),[1],23% and 16%
same,Population Healthy Nuclei (%),[1],62% and 69%
same,Population Hoechst High Intensity Objects (%),[1],6% and 2%
same,Population Membrane Permeable-Phenotype (%),[1],40% and 32%
same,Population Mitochondria Different-Phenotype (%),[1],19% and 24%
same,Population Mitotic Cells (%),[1],26% and 44%
same,Population Normal (%),[1],93% and 97%
same,Population Pyknosed Nuclei (%),[1],13% and 14%
same,Population Tubulin-Different-Phenotype (%),[1],36% and 30%
same,Total Cell Count,[1],178 and 126
same,Population Apoptotic (%),[2],86% and 82%
same,Population Fragmented Nuclei (%),[2],31% and 21%
same,Population Healthy Nuclei (%),[2],27% and 43%
same,Population Hoechst High Intensity Objects (%),[2],6% and 9%
same,Population Membrane Permeable-Phenotype (%),[2],57% and 53%
same,Population Mitochondria Different-Phenotype (%),[2],82% and 90%
same,Population Mitotic Cells (%),[2],13% and 17%
same,Population Normal (%),[2],93% and 90%
same,Population Pyknosed Nuclei (%),[2],41% and 35%
same,Population Tubulin-Different-Phenotype (%),[2],83% and 95%
same,Total Cell Count,[2],220 and 109
same,Population Apoptotic (%),[3],68% and 66%
same,Population Fragmented Nuclei (%),[3],26% and 12%
same,Population Healthy Nuclei (%),[3],55% and 67%
same,Population Hoechst High Intensity Objects (%),[3],3%
same,Population Membrane Permeable-Phenotype (%),[3],19% and 22%
same,Population Mitochondria Different-Phenotype (%),[3],22% and 28%
same,Population Mitotic Cells (%),[3],31% and 33%
same,Population Normal (%),[3],96%
same,Population Pyknosed Nuclei (%),[3],18% and 19%
same,Population Tubulin-Different-Phenotype (%),[3],18% and 16%
same,Total Cell Count,[3],181 and 128
same,Population Apoptotic (%),[4],93% and 91%
same,Population Fragmented Nuclei (%),[4],30% and 19%
same,Population Healthy Nuclei (%),[4],25% and 26%
same,Population Hoechst High Intensity Objects (%),[4],13% and 22%
same,Population Membrane Permeable-Phenotype (%),[4],47% and 56%
same,Population Mitochondria Different-Phenotype (%),[4],67% and 86%
same,Population Mitotic Cells (%),[4],6% and 8%
same,Population Normal (%),[4],86% and 77%
same,Population Pyknosed Nuclei (%),[4],44% and 54%
same,Population Tubulin-Different-Phenotype (%),[4],76% and 91%
same,Total Cell Count,[4],213 and 112
same,Population Apoptotic (%),[5],64% and 73%
same,Population Fragmented Nuclei (%),[5],21% and 22%
same,Population Healthy Nuclei (%),[5],61% and 56%
same,Population Hoechst High Intensity Objects (%),[5],4% and 2%
same,Population Mitochondria Different-Phenotype (%),[5],12% and 31%
same,Population Mitotic Cells (%),[5],35% and 26%
same,Population Normal (%),[5],95% and 97%
same,Population Pyknosed Nuclei (%),[5],16% and 21%
same,Population Tubulin-Different-Phenotype (%),[5],8% and 18%
same,Total Cell Count,[5],240 and 161
same,Population Apoptotic (%),[6],96% and 100%
same,Population Fragmented Nuclei (%),[6],45% and 29%
same,Population Healthy Nuclei (%),[6],12% and 14%
same,Population Hoechst High Intensity Objects (%),[6],26% and 32%
same,Population Membrane Permeable-Phenotype (%),[6],45% and 70%
same,Population Mitochondria Different-Phenotype (%),[6],30% and 90%
same,Population Mitotic Cells (%),[6],3% and 0%
same,Population Normal (%),[6],73% and 67%
same,Population Pyknosed Nuclei (%),[6],41% and 56%
same,Population Tubulin-Different-Phenotype (%),[6],40% and 90%
same,Total Cell Count,[6],215 and 105
C[C@H]1[C@H]2CC[C@H]3[C@@H]4CC=C5C[C@@H](N(C)C)CC[C@]5(C)[C@H]4CC[C@]23CN1C [CONESSINE],Population Apoptotic (%),[1],80% and 58%
same,Population Fragmented Nuclei (%),[1],23% and 16%
same,Population Healthy Nuclei (%),[1],70% and 73%
same,Population Hoechst High Intensity Objects (%),[1],2% and 1%
same,Population Membrane Permeable-Phenotype (%),[1],5%
same,Population Mitochondria Different-Phenotype (%),[1],1% and 2%
same,Population Mitotic Cells (%),[1],20% and 41%
same,Population Normal (%),[1],97% and 98%
same,Population Pyknosed Nuclei (%),[1],6% and 9%
same,Population Tubulin-Different-Phenotype (%),[1],2% and 3%
same,Total Cell Count,[1],248 and 124
same,Population Apoptotic (%),[2],55% and 100%
same,Population Fragmented Nuclei (%),[2],19% and 17%
same,Population Healthy Nuclei (%),[2],71% and 68%
same,Population Hoechst High Intensity Objects (%),[2],2% and 0%
same,Population Membrane Permeable-Phenotype (%),[2],5% and 8%
same,Population Mitochondria Different-Phenotype (%),[2],0% and 5%
same,Population Normal (%),[2],97% and 99%
same,Population Pyknosed Nuclei (%),[2],8% and 13%
same,Population Tubulin-Different-Phenotype (%),[2],1% and 6%
same,Total Cell Count,[2],237 and 107
same,Population Apoptotic (%),[3],90% and 100%
same,Population Fragmented Nuclei (%),[3],18% and 11%
same,Population Healthy Nuclei (%),[3],74% and 81%
same,Population Hoechst High Intensity Objects (%),[3],2% and 1%
same,Population Membrane Permeable-Phenotype (%),[3],6% and 8%
same,Population Mitochondria Different-Phenotype (%),[3],1% and 5%
same,Population Mitotic Cells (%),[3],9% and 0%
same,Population Normal (%),[3],97% and 98%
same,Population Pyknosed Nuclei (%),[3],7%
same,Population Tubulin-Different-Phenotype (%),[3],3% and 7%
same,Total Cell Count,[3],307 and 153
same,Population Apoptotic (%),[4],65% and 100%
same,Population Fragmented Nuclei (%),[4],20% and 19%
same,Population Healthy Nuclei (%),[4],71%
same,Population Hoechst High Intensity Objects (%),[4],2% and 4%
same,Population Membrane Permeable-Phenotype (%),[4],2% and 10%
same,Population Mitochondria Different-Phenotype (%),[4],0% and 4%
same,Population Normal (%),[4],97% and 95%
same,Population Pyknosed Nuclei (%),[4],7% and 8%
same,Population Tubulin-Different-Phenotype (%),[4],1% and 9%
same,Total Cell Count,[4],265 and 134
same,Population Apoptotic (%),[5],83% and 86%
same,Population Fragmented Nuclei (%),[5],16%
same,Population Healthy Nuclei (%),[5],79% and 73%
same,Population Hoechst High Intensity Objects (%),[5],2%
same,Population Membrane Permeable-Phenotype (%),[5],4%
same,Population Mitochondria Different-Phenotype (%),[5],2% and 0%
same,Population Mitotic Cells (%),[5],16% and 13%
same,Population Normal (%),[5],97%
same,Population Pyknosed Nuclei (%),[5],4% and 9%
same,Population Tubulin-Different-Phenotype (%),[5],1% and 2%
same,Total Cell Count,[5],430 and 227
same,Population Apoptotic (%),[6],89% and 85%
same,Population Fragmented Nuclei (%),[6],19% and 15%
same,Population Healthy Nuclei (%),[6],73% and 72%
same,Population Hoechst High Intensity Objects (%),[6],1% and 6%
same,Population Membrane Permeable-Phenotype (%),[6],4% and 9%
same,Population Mitochondria Different-Phenotype (%),[6],2% and 5%
same,Population Mitotic Cells (%),[6],10% and 15%
same,Population Normal (%),[6],98% and 93%
same,Population Pyknosed Nuclei (%),[6],7% and 12%
same,Population Tubulin-Different-Phenotype (%),[6],3% and 6%
same,Total Cell Count,[6],370 and 175
